In data set [1] the test system is Fusarium oxysporum. Briefly: Antifungal activity against Fusarium oxysporum at 50 ug/mL incubated for 3 days by agar well diffusion method. The data set is classed as functional. Particulars: 72 h, read-out: IZ; call rule not given here. In a few lines:
(§1)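 Fungal growth inhibition measured by agar well diffusion, with bavistin as the reference. Records the mean inhibition-zone diameter (mm) around each well.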
Background: In agar diffusion tests the substance spreads into inoculated agar from a disc or well.

Data set [2] is described as follows: Antiglycation activity using bovine serum albumin incubated at 37 degC for 7 days by spectrofluorimetry. Type of data set: physicochemical. Summed up: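 Glycation of bovine serum albumin, with rutin as the reference standard. IC50 values are averages of triplicate runs.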
Data set [3] has as its target Urease (Canavalia ensiformis, UniProt P07374). Briefly: Inhibition of jack bean urease assessed as reduction in ammonia production incubated at 30 degC for 15 mins by indophenol method. Summed up: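 Inhibition of jack bean urease, with thiourea as the reference standard. IC50 values are the average of triplicate runs.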
Data set [4] is described as follows: Inhibition of sheep stomach parietal cells gastric H+/K+-ATPase activity assessed as reduction in inorganic phosphorus production by Fiske Subbarow's method. Type of data set: tissue-based, Ovis aries. Summed up:
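Inhibition of purified H+/K+-ATPase, with omeprazole as the reference. IC50 is the mean of triplicate runs.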

Data set [5] concerns Escherichia coli. Put plainly: Antibacterial activity against Escherichia coli at 50 ug/mL incubated for 24 hrs by agar well diffusion method. Type of data set: functional. Particulars: read-out: IZ. Summed up: (§2)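 Agar well diffusion against the bacterial isolate, with streptomycin as the reference drug. Read-out is the average diameter (mm) of the growth-inhibition zone around the well.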

The subject of data set [6] is Xanthomonas oryzae. Briefly: Antibacterial activity against Xanthomonas oryzae at 50 ug/mL incubated for 24 hrs by agar well diffusion method. The data set is classed as functional. Particulars: read-out: IZ.
The subject of data set [7] is Staphylococcus. Put plainly: Antibacterial activity against Coagulase positive Staphylococcus at 50 ug/mL incubated for 24 hrs by agar well diffusion method. The data set is classed as functional. Particulars: read-out: IZ. Summed up:
as §2

The test system of data set [8] is Aspergillus flavus. Briefly: Antifungal activity against Aspergillus flavus at 50 ug/mL incubated for 3 days by agar well diffusion method. Type of data set: functional. Particulars: 72 h, read-out: IZ. Summed up: as §1
Data set [9] concerns Aspergillus niger. Briefly: Antifungal activity against Aspergillus niger at 50 ug/mL incubated for 3 days by agar well diffusion method. The data set is classed as functional. Particulars: 72 h, read-out: IZ. Summed up:
as §1

For data set [10], the system named is Fusarium verticillioides. Briefly: Antifungal activity against Fusarium moniliforme at 50 ug/mL incubated for 3 days by agar well diffusion method. Type of data set: functional. The conditions noted are these: 72 h, read-out: IZ. In a few lines:
as §1

Structures are written as SMILES. Starred links: 1 amine or outer side, 2 acyl side, 3 side chain; linkers in the order of their positions; H or OH if unused. Residues, ends and D or L forms follow the SMILES beside them. *: point of attachment. Thiocarbamoyl(4-MeOPh) = COc1ccc(NC(=S)*)cc1; NH(4-MeO-phenyl) = COc1ccc(N*)cc1; X1 = c1ccc2c(N3CCN(*)CC3)nsc2c1; NH(3-MeOPh) = COc1cccc(N*)c1; X4 = COc1cccc(NC(=S)*)c1; X5 = COc1ccccc1NC(=S)*; Boc = CC(C)(C)OC(=O)*; CO = O=C([*:1])[*:2]; X3 = COc1ccccc1N*

Chain of Urease (P07374 whole entry): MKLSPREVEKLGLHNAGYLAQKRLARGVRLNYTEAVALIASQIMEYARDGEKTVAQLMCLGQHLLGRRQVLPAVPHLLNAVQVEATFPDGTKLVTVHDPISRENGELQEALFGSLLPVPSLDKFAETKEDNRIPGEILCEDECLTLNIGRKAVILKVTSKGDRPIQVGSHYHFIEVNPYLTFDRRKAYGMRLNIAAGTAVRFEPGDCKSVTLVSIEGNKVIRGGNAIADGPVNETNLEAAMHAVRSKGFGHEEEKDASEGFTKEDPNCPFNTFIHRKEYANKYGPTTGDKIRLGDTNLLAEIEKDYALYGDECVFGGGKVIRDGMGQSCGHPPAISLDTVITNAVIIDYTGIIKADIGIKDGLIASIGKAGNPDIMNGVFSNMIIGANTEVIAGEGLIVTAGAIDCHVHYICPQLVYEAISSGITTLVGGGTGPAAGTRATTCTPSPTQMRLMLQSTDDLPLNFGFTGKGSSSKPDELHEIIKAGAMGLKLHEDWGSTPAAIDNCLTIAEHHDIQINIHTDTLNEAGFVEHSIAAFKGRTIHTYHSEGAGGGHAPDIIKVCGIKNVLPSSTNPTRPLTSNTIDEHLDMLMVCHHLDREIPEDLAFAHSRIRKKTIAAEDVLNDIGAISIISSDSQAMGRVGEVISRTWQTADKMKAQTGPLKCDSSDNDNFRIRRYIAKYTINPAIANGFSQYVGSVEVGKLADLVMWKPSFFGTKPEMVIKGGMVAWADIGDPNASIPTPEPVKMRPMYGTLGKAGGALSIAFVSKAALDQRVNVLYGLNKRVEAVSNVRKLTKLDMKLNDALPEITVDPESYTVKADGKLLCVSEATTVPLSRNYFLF

In general, IC50 refers to the concentration that gives 50% inhibition. With `CC(C)[C@H](NC(=O)CNC(=O)[C@H](Cc1ccccc1)NC(=O)CNC(=O)OC(C)(C)C)C(=O)N1CCC[C@H]1C(=O)N1CCN(c2nsc3ccccc23)CC1` (Boc-GFGVP-X1), the zone of inhibition at 50 µg/mL stood at 7 mm in [1]; 8 mm in [5]; 7 mm in data set [6]; 6 mm in data set [7]; 7 mm in data set [8]; 6 mm in data set [9]. For the same molecule, in data set [10], the zone of inhibition at 50 µg/mL worked out at 7 mm. The IC50 in data set [2] is 235 µM; in [3], 255 µM; in data set [4], “Not Active”.

For `COc1cccc(NC(=S)NCC(=O)N[C@@H](Cc2ccccc2)C(=O)NCC(=O)N[C@H](C(=O)N2CCC[C@H]2C(=O)N2CCN(c3nsc4ccccc34)CC2)C(C)C)c1` (X4-GFGVP-X1), the zone of inhibition at 50 µg/mL in [1] was 23 mm; in data set [5], 21 mm; in data set [6] it was 19 mm; in data set [7], 20 mm; in [8] it was 23 mm; in [9], 24 mm. For the same molecule, in data set [10], the zone of inhibition at 50 µg/mL came out at 24 mm. Also, the results for the IC50 in data set [2], in [3] and in data set [4] (read-out: IC50) were 20 µM, 19 µM and 38 µM, respectively.

Turning to `COc1cccc(NC(=S)NCC(=O)N[C@H](C(=O)NCC(=O)N[C@H](C(=O)N2CCC[C@H]2C(=O)N2CCN(c3nsc4ccccc34)CC2)C(C)C)C(C)C)c1` (X4-GVGVP-X1), the zone of inhibition at 50 µg/mL came out at 19 mm in data set [1]; 17 mm in data set [5]; 16 mm in data set [6]; 18 mm in data set [7]; 18 mm in data set [8]; 16 mm in data set [9]. Further, the zone of inhibition at 50 µg/mL in [10] amounted to 19 mm. Further, the IC50 in data set [2] is 23 µM; in data set [3], 23 µM; in [4] (read-out: IC50), 36 µM.

As for `COc1ccccc1NC(=S)NCC(=O)N[C@@H](Cc1ccccc1)C(=O)NCC(=O)N[C@H](C(=O)N1CCC[C@H]1C(=O)N1CCN(c2nsc3ccccc23)CC1)C(C)C` (X5-GFGVP-X1), the zone of inhibition at 50 µg/mL in data set [1] was determined as 24 mm; in [5], 24 mm; in [6], 22 mm; in data set [7] it was 24 mm; in data set [8], 25 mm; in [9], 24 mm. The zone of inhibition at 50 µg/mL in data set [10] stood at 26 mm. The results for the IC50 in [2], in data set [3] and in [4] (read-out: IC50) were 19 µM, 18 µM and 46 µM, respectively.

With `COc1ccccc1NC(=S)NCC(=O)N[C@H](C(=O)NCC(=O)N[C@H](C(=O)N1CCC[C@H]1C(=O)N1CCN(c2nsc3ccccc23)CC1)C(C)C)C(C)C` (X5-GVGVP-X1), the zone of inhibition at 50 µg/mL turned out to be 22 mm in data set [1]; 21 mm in data set [5]; 19 mm in data set [6]; 20 mm in data set [7]; 22 mm in data set [8]; 20 mm in [9]. Further, the zone of inhibition at 50 µg/mL in [10] stood at 23 mm. Moreover, the IC50 in data set [2] came to 20 µM; in [3], 20 µM; in data set [4] (read-out: IC50), 40 µM.

As for `COc1cccc(NC(=O)NCC(=O)N[C@@H](Cc2ccccc2)C(=O)NCC(=O)N[C@H](C(=O)N2CCC[C@H]2C(=O)N2CCN(c3nsc4ccccc34)CC2)C(C)C)c1` ({NH(3-MeOPh)-CO}-GFGVP-X1), the zone of inhibition at 50 µg/mL stood at 22 mm in data set [1]; 19 mm in data set [5]; 18 mm in data set [6]; 20 mm in [7]; 21 mm in data set [8]; 20 mm in data set [9]. Moreover, the zone of inhibition at 50 µg/mL in data set [10] came to 22 mm. Besides, the IC50 in [2] was found to be 23 µM; in data set [3] it was 23 µM; in [4] (read-out: IC50) it was 48 µM.

Regarding `COc1cccc(NC(=O)NCC(=O)N[C@H](C(=O)NCC(=O)N[C@H](C(=O)N2CCC[C@H]2C(=O)N2CCN(c3nsc4ccccc34)CC2)C(C)C)C(C)C)c1` ({NH(3-MeOPh)-CO}-GVGVP-X1), the zone of inhibition at 50 µg/mL in data set [1] was 18 mm; in data set [5], 15 mm; in data set [6], 13 mm; in [7], 14 mm; in data set [8], 17 mm; in data set [9], 15 mm. The zone of inhibition at 50 µg/mL in [10] worked out at 18 mm. Moreover, the IC50 in data set [2] is 25 µM; in data set [3] it was 25 µM; in data set [4] (read-out: IC50), 38 µM.

With `COc1ccc(NC(=O)NCC(=O)N[C@@H](Cc2ccccc2)C(=O)NCC(=O)N[C@H](C(=O)N2CCC[C@H]2C(=O)N2CCN(c3nsc4ccccc34)CC2)C(C)C)cc1` ({NH(4-MeO-phenyl)-CO}-GFGVP-X1), the zone of inhibition at 50 µg/mL was 27 mm in data set [1]; 26 mm in data set [5]; 23 mm in data set [6]; 26 mm in data set [7]; 28 mm in data set [8]; 28 mm in data set [9]. The zone of inhibition at 50 µg/mL in data set [10] was determined as 29 mm. For the same molecule, the IC50 is 19 µM in data set [2], 17 µM in data set [3] and 38 µM in data set [4] (read-out: IC50).

Turning to `COc1ccc(NC(=O)NCC(=O)N[C@H](C(=O)NCC(=O)N[C@H](C(=O)N2CCC[C@H]2C(=O)N2CCN(c3nsc4ccccc34)CC2)C(C)C)C(C)C)cc1` ({NH(4-MeO-phenyl)-CO}-GVGVP-X1), the zone of inhibition at 50 µg/mL is 28 mm in data set [1]; 23 mm in data set [5]; 22 mm in data set [6]; 22 mm in [7]; 26 mm in data set [8]; 24 mm in [9]. Further, the zone of inhibition at 50 µg/mL in [10] came to 24 mm. Besides, the IC50 stood at 21 µM in data set [2], 21 µM in data set [3] and 34 µM in data set [4] (read-out: IC50).

For `COc1ccc(NC(=S)NCC(=O)N[C@@H](Cc2ccccc2)C(=O)NCC(=O)N[C@H](C(=O)N2CCC[C@H]2C(=O)N2CCN(c3nsc4ccccc34)CC2)C(C)C)cc1` ({Thiocarbamoyl(4-MeOPh)}-GFGVP-X1), the zone of inhibition at 50 µg/mL is 29 mm in data set [1]; 28 mm in [5]; 26 mm in data set [6]; 28 mm in data set [7]; 29 mm in data set [8]; 30 mm in data set [9]. Moreover, in data set [10], the zone of inhibition at 50 µg/mL amounted to 31 mm. The IC50 in data set [2] is 16 µM; in data set [3], 15 µM; in data set [4] (read-out: IC50), 34 µM.

`COc1ccc(NC(=S)NCC(=O)N[C@H](C(=O)NCC(=O)N[C@H](C(=O)N2CCC[C@H]2C(=O)N2CCN(c3nsc4ccccc34)CC2)C(C)C)C(C)C)cc1` ({Thiocarbamoyl(4-MeOPh)}-GVGVP-X1): the zone of inhibition at 50 µg/mL in data set [1] is 26 mm; in data set [5] it was 24 mm; in data set [6], 25 mm; in data set [7] it was 24 mm; in data set [8], 25 mm; in data set [9] it was 24 mm. The zone of inhibition at 50 µg/mL in data set [10] came out at 26 mm. Besides, the IC50 in data set [2] was 18 µM; in data set [3], 18 µM; in data set [4] (read-out: IC50), 32 µM.

`COc1ccccc1NC(=O)NCC(=O)N[C@@H](Cc1ccccc1)C(=O)NCC(=O)N[C@H](C(=O)N1CCC[C@H]1C(=O)N1CCN(c2nsc3ccccc23)CC1)C(C)C` ({X3-CO}-GFGVP-X1): the zone of inhibition at 50 µg/mL worked out at 23 mm in data set [1]; 23 mm in data set [5]; 22 mm in [6]; 23 mm in data set [7]; 25 mm in data set [8]; 24 mm in data set [9]. Further, in data set [10], the zone of inhibition at 50 µg/mL was 26 mm. For the same molecule, the IC50 in [2] worked out at 22 µM; in data set [3] it was 21 µM; in [4] (read-out: IC50), 54 µM.

Turning to `COc1ccccc1NC(=O)NCC(=O)N[C@H](C(=O)NCC(=O)N[C@H](C(=O)N1CCC[C@H]1C(=O)N1CCN(c2nsc3ccccc23)CC1)C(C)C)C(C)C` ({X3-CO}-GVGVP-X1), the zone of inhibition at 50 µg/mL was 21 mm in [1]; 19 mm in data set [5]; 18 mm in [6]; 19 mm in data set [7]; 21 mm in [8]; 23 mm in [9]. The zone of inhibition at 50 µg/mL in data set [10] was found to be 23 mm. The IC50 in [2] was determined as 24 µM; in data set [3], 22 µM; in data set [4] (read-out: IC50), 46 µM.

Molecule `C[C@@H]1O[C@@H](OC[C@H]2O[C@@H](Oc3c(-c4ccc(O)c(O)c4)oc4cc(O)cc(O)c4c3=O)[C@H](O)[C@@H](O)[C@@H]2O)[C@H](O)[C@H](O)[C@H]1O` [RUTIN] gave an IC50 in data set [2] of 41.9 µM.

The values above are taken from ChEMBL document CHEMBL3352339, “Implications of N-capped urea/thiourea and C-capped 3-(1-piperazinyl)-1,2-benzisothiazole with bridging Gly-Val/Phe-Gly-Val-Pro as therapeutic targets” (Eur J Med Chem, 2014).
